# Data from ChEMBL document CHEMBL4118256, “Second Generation of Mannich Base-Type Derivatives with in Vivo Activity against Trypanosoma cruzi” (J Med Chem, 2018).
# Active and inactive are the calls of the source. No cut-off for these calls is given here.
# Columns and labels:
# [1] = tested on: Mus musculus; experiment: (§1) Hepatotoxicity in Balb/c mouse infected with Trypanosoma cruzi MHOM/Pe/2011/Arequipa DTU 5 trypamastigotes assessed as increase in ratio of serum ALT to GPT level at 100 mg/kg, po once daily for 5 consecutive days starting from day 75 post infection measured on day 127 post infection by biochemical analysis relative to control; format: toxicity, organism-based; conditions: in vivo
# [2] = tested on: Mus musculus; experiment: as §1, with “change” for “increase”, “total bilirubin” for “ratio of serum ALT to GPT”, “[…],” for “100 mg/kg,”, “81” for “127”; format: toxicity, organism-based; conditions: in vivo
# How it was run: (§2)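 Serum clinical chemistry in Arequipa-infected female BALB/c mice. Oral 20 mg·kg-1 per day for 5 days, started day 10 or day 75 pi. Samples taken at day 16 pi or day 81 pi, and on necropsy day. Markers: CK-MB and LDH (U/L), AST, ALT and alkaline phosphatase (U/L), total bilirubin. Results scored relative to infected untreated controls; uninfected reference n = 15.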
# [3] = tested on: Mus musculus; experiment: as §1, with “Nephrotoxicity” for “Hepatotoxicity”, “decrease” for “increase”, “uric acid level in” for “ratio of”, “serum” for “serum ALT to GPT level”; format: toxicity, organism-based; design: scale not given: the % may be the effect or the level left; conditions: in vivo
# [4] = tested on: Mus musculus; experiment: as §1, with “Cardiotoxicity” for “Hepatotoxicity”, “change” for “increase”, “in” for “in ratio of”, “LDH” for “ALT to GPT”, “20” for “100”, “10” for “75”; format: toxicity, organism-based; conditions: in vivo; how it was run: as §2
# [5] = tested on: Mus musculus; experiment: as §1, with “Cardiotoxicity” for “Hepatotoxicity”, “decrease” for “increase”, “in” for “in ratio of”, “LDH” for “ALT to GPT”, “20” for “100”, “81” for “127”; format: toxicity, organism-based; design: scale not given: the % may be the effect or the level left; conditions: in vivo; how it was run: as §2
# [6] = tested on: Mus musculus; experiment: as §1, with “Cardiotoxicity” for “Hepatotoxicity”, “change” for “increase”, “creatine kinase in muscle” for “serum ALT”, “brain” for “GPT level”, “20” for “100”, “10” for “75”; format: toxicity, organism-based; conditions: in vivo; how it was run: as §2
# [7] = tested on: Mus musculus; experiment: as §1, with “Cardiotoxicity” for “Hepatotoxicity”, “decrease” for “increase”, “creatine kinase in muscle” for “serum ALT”, “brain” for “GPT level”, “20” for “100”, “81” for “127”; format: toxicity, organism-based; design: scale not given: the % may be the effect or the level left; conditions: in vivo; how it was run: as §2
# [8] = tested on: Mus musculus; experiment: as §1, with “20” for “100”, “10” for “75”, “16” for “127”; format: toxicity, organism-based; conditions: in vivo
# [9] = tested on: Mus musculus; experiment: (§3) Nephrotoxicity in Balb/c mouse infected with Trypanosoma cruzi MHOM/Pe/2011/Arequipa DTU 5 trypamastigotes assessed as decrease in uric acid level in serum at 20 mg/kg, po once daily for 5 consecutive days starting from day 10 post infection measured on day 16 post infection by biochemical analysis relative to control; format: toxicity, organism-based; design: scale not given: the % may be the effect or the level left; conditions: in vivo
# [10] = tested on: Mus musculus; experiment: as §3, with “75” for “10”, “127” for “16”; format: toxicity, organism-based; design: scale not given: the % may be the effect or the level left; conditions: in vivo
# [11] = tested on: Mus musculus; experiment: as §1, with “20” for “100”, “81” for “127”; format: toxicity, organism-based; conditions: in vivo
# [12] = tested on: Mus musculus; experiment: as §1, with “alkaline phosphatase” for “ratio of serum ALT to GPT”, “20” for “100”; format: toxicity, organism-based; conditions: in vivo
# [13] = tested on: Trypanosoma cruzi; experiment: Antitrypanosomal activity against Trypanosoma cruzi MHOM/Pe/2011/Arequipa DTU 5 trypamastigotes infected in Balb/c mouse assessed as reduction in parasitaemia reactivation at 20 mg/kg, po pretreated once daily for 5 consecutive days starting from day 10 post infection followed by cyclophosphamide-induced immunosuppression on day 100 post infection every 4 days for a maximum of 3 doses measured up to 1 week post immunosuppression by Neubauer chamber method; format: functional; design: scale not given: the % may be the effect or the level left
# How it was run: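 Female BALB/c mice (8-10 weeks, 20-25 g), groups of six, infected i.p. with 5 x 10^5 bloodstream trypomastigotes in 0.2 mL PBS; oral dosing 20 mg·kg-1 per day for 5 days in 5% DMSO/0.5% HPMC vehicle. After day 100 pi, cyclophosphamide 200 mg·kg-1 i.p. every 4 days, up to three doses. Within 1 week after the last dose, fresh-blood bloodstream trypomastigotes counted in a Neubauer chamber. Reactivation expressed relative to untreated infected controls.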
# [14] = tested on: Trypanosoma cruzi; experiment: Antitrypanosomal activity against Trypanosoma cruzi MHOM/Pe/2011/Arequipa DTU 5 trypamastigotes infected in Balb/c mouse assessed as reduction in parasitaemia level at 20 mg/kg, po once daily for 5 consecutive days starting from day 10 post infection measured on day 47 post infection by Neubauer chamber method; format: functional, organism-based
# How it was run: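 Six female BALB/c mice per group, infected i.p. with 5 x 10^5 Arequipa bloodstream trypomastigotes in PBS. Oral dosing once daily for 5 days from day 10 pi, 20 mg·kg-1 per day in aqueous 5 % DMSO/0.5 % HPMC, vehicle to controls. Blood trypomastigotes counted in a Neubauer chamber (parasites·mL-1); means ± SD.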
# [15] = tested on: Mus musculus; experiment: as §1, with “change” for “increase”, “10” for “75”; format: toxicity, organism-based; conditions: in vivo
# [16] = tested on: Trypanosoma cruzi; experiment: Antitrypanosomal activity against Trypanosoma cruzi MHOM/Pe/2011/Arequipa DTU 5 epimastigotes assessed as effect on parasite glycolytic pathway by measuring decrease in succinate excretion at IC25 after 72 hrs by 1H NMR method; format: functional, organism-based
# How it was run: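 Arequipa epimastigotes exposed at IC25 for 72 h alongside an untreated control. Excreted catabolites were analysed by 1H NMR, and each peak is reported as % variation versus the control. Three separate determinations.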
# [17] = tested on: Mus musculus; experiment: as §1, with “Nephrotoxicity” for “Hepatotoxicity”, “urea level in” for “ratio of”, “serum” for “serum ALT to GPT level”, “81” for “127”; format: toxicity, organism-based; conditions: in vivo
# [18] = tested on: Mus musculus; experiment: as §3, with “as increase” for “as decrease”, “in urea” for “in uric acid”, “at […]” for “at 20”; format: toxicity, organism-based; conditions: in vivo
# [19] = tested on: Mus musculus; experiment: as §1, with “Cardiotoxicity” for “Hepatotoxicity”, “decrease” for “increase”, “creatine kinase in muscle” for “serum ALT”, “brain” for “GPT level”; format: toxicity, organism-based; design: scale not given: the % may be the effect or the level left; conditions: in vivo
# [20] = tested on: Trypanosoma cruzi; experiment: (§4) Antitrypanosomal activity against Trypanosoma cruzi MHOM/Pe/2011/Arequipa DTU 5 trypamastigotes infected in Balb/c mouse assessed as reduction in parasitaemia reactivation in muscle tissue at 100 mg/kg, po pretreated once daily for 5 consecutive days starting from day 75 post infection followed by cyclophosphamide-induced immunosuppression on day 100 post infection every 4 days for a maximum of 3 doses measured on day 127 post infection by PCR method; format: functional; design: scale not given: the % may be the effect or the level left
# [21] = tested on: Trypanosoma cruzi; experiment: as §4, with “adipose” for “muscle”, “10” for “75”; format: functional; design: scale not given: the % may be the effect or the level left; conditions: pooled result: one value given for 9 cell lines, strains, targets or settings
# How it was run: (§5)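 Necropsy on day 127 pi after oral treatment and cyclophosphamide immunosuppression. Tissue DNA was amplified by PCR targeting the ~300 bp T. cruzi SOD gene, 200 nM each primer, 30 cycles with 55.5 °C annealing. Products run on 2 % agarose; positive organs counted out of six mice.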
# [22] = tested on: Trypanosoma cruzi; experiment: as §4, with “brain” for “muscle”; format: functional; design: scale not given: the % may be the effect or the level left; how it was run: as §5
# [23] = tested on: Trypanosoma cruzi; experiment: as §4, with “stomach” for “muscle”; format: functional; design: scale not given: the % may be the effect or the level left
# [24] = tested on: Mus musculus; experiment: as §1, with “decrease” for “increase”, “10” for “75”; format: toxicity, organism-based; design: scale not given: the % may be the effect or the level left; conditions: in vivo
structure (smiles),measurement,setting,value
COc1ccc(C(=O)CCN2CCN(c3ccc([N+](=O)[O-])cc3)CC2)cc1,Activity,[1],<= 10%
same,Activity,[2],< 10%
same,Activity,[3],<= 30%
O=C(Cn1ccnc1[N+](=O)[O-])NCc1ccccc1 [BENZNIDAZOLE],Activity,[4],< 10%
same,Activity,[5],<= 30%
same,Activity,[6],< 10%
same,Activity,[7],<= 10%
same,Activity,[8],> 40%
same,Activity,[9],> 40%
same,Activity,[10],<= 20%
same,Activity,[11],<= 20%
same,Activity,[12],<= 20%
same,Activity,[13],75%
same,Activity,[14],inactive
COc1ccc(C(=O)CCN2CCN(c3ccc(F)cc3)CC2)cc1,Activity,[15],< 10%
same,Activity,[16],Active
same,Activity,[17],<= 30%
same,Activity,[18],<= 30%
COc1ccc(C(=O)CCN2CCN(c3ccc(Cl)cc3)CC2)cc1,Activity,[19],<= 10%
same,Activity,[20],78%
same,Activity,[21],89%
same,Activity,[22],78%
same,Activity,[23],78%
same,Activity,[24],<= 10%
